Test results: ChEMBL document CHEMBL3352044, “Synthesis and structure-activity relationship studies of N-benzyl-2-phenylpyrimidin-4-amine derivatives as potent USP1/UAF1 deubiquitinase inhibitors with anticancer activity against nonsmall cell lung cancer” (J Med Chem, 2014)
Values after ≈ are worked out from the molar mass of the structure shown.

Assays:
Liver = assay: Half life in mouse liver microsomes; type: ADME
Method in brief: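 Incubated with mouse liver microsomes in the presence of NADPH, run by a contract lab; read-out is the half-life (T1/2) in minutes.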

[1] = target: 5-hydroxytryptamine receptor 2A (Homo sapiens) (UniProt P28223); assay: Inhibition of 5-HT2A (unknown origin) at 10 uM
Method in brief: (§1)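 Single concentration of 10 μM in an 80-target panel of GPCRs, ion channels and transporters; percent inhibition recorded.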

[2] = Kinetic aqueous solubility of the compound in PBS at pH 7.4; type: physicochemical; conditions: read-out: Kinetic_solubility
[3] = Cytotoxicity against human H1299 cells assessed as reduction in colony formation at 5 uM after 7 days; type: functional; conditions: NCI-H1299, 168 h, read-out: INH
Method in brief: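 H1299 cells seeded at 200 cells/well, attached overnight, then exposed to 5 μM compound or equal volume DMSO. After 7 days, fixed with 20% methanol and stained with 0.1% crystal violet; percent survival scored versus DMSO control.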

[4] = target: T1, Adenosine receptor A3 (Homo sapiens) (UniProt P0DMS8); assay: Inhibition of adenosine A3 receptor (unknown origin) at 10 uM; method in brief: as §1
T1 sequence (whole entry): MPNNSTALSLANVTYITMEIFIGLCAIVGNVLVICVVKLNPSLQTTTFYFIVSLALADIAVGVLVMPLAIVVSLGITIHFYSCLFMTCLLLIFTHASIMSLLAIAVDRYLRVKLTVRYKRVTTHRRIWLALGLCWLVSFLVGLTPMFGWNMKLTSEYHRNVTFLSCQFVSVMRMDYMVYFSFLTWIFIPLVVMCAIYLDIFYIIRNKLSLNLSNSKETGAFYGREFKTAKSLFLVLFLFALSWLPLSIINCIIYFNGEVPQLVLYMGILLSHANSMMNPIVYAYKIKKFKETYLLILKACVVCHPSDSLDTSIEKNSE

[5] = target: Melatonin receptor type 1A (Homo sapiens) (UniProt P48039); assay: Inhibition of MT1 (unknown origin) at 10 uM; method in brief: as §1
[6] = Stability of the compound in mouse plasma after 2 hrs; type: ADME, cell-free; conditions: read-out: Stability
Method in brief: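 Mouse plasma incubation for 2 h; percent compound remaining.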

Liver microsome [7] = assay: Half life in rat liver microsomes in presence of NADPH; type: ADME
Method in brief: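 Rat liver microsomes with NADPH; half-life in minutes.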

[8] = target: T2, 5-hydroxytryptamine receptor 2C (Homo sapiens) (UniProt P28335); assay: Inhibition of 5-HT2C (unknown origin) at 10 uM; method in brief: as §1
T2 sequence (whole entry): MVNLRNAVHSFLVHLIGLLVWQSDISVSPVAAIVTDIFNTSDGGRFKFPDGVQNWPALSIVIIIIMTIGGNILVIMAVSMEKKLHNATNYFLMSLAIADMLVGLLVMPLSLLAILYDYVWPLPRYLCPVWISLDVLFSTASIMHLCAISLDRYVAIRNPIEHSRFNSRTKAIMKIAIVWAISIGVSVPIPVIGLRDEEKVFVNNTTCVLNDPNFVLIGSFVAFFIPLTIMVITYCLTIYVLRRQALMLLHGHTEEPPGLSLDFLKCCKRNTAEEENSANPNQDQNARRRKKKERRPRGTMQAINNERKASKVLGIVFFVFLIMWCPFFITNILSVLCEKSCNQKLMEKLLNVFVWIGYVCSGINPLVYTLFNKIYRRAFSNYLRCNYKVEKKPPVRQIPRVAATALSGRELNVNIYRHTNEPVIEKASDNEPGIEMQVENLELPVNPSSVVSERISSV

[9] = Lipophilicity, log D of the compound at pH 7.4 by shake-flask method; type: physicochemical; conditions: buffer
Method in brief: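 Log D at pH 7.4 by miniaturized (scaled-down) shake-flask method.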

[10] = Permeability of the compound from apical to basolateral direction in human Caco2 cells; type: ADME, cell-based; conditions: caco-2
[11] = target: 5-hydroxytryptamine receptor 2B (Homo sapiens) (UniProt P41595); assay: Inhibition of 5-HT2B (unknown origin) at 10 uM; method in brief: as §1
Liver microsome [12] = assay: Half life in human liver microsomes; type: ADME
Method in brief: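 Human liver microsomes in the presence of NADPH; half-life (min).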

Homo sapiens = organism: Homo sapiens; assay: Inhibition of Calcium channel (unknown origin) at 10 uM; method in brief: as §1
[13] = Chemical stability of the compound in PBS buffer at pH 7.4 after 48 hrs; type: physicochemical; conditions: read-out: Stability
Method in brief: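 PBS buffer pH 7.4 for 48 h; percent compound remaining.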

[14] = target: T3, Peroxisome proliferator-activated receptor gamma (Homo sapiens) (UniProt P37231); assay: Inhibition of PPARgamma (unknown origin) at 10 uM; method in brief: as §1
T3 sequence (whole entry): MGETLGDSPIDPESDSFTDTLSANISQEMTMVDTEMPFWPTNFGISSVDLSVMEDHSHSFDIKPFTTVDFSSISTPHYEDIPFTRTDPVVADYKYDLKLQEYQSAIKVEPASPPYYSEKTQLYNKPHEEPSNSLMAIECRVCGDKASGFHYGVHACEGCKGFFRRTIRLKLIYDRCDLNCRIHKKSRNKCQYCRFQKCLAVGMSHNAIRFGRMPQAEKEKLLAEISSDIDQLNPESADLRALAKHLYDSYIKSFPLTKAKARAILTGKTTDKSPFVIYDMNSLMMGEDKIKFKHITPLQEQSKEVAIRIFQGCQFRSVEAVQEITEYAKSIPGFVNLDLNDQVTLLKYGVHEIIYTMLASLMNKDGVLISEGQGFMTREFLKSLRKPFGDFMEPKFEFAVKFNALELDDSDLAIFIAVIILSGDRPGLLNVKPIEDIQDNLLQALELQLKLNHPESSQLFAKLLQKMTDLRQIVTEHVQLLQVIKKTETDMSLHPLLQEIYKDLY

Sequence of 5-hydroxytryptamine receptor 2A (Homo sapiens) (P28223 whole entry): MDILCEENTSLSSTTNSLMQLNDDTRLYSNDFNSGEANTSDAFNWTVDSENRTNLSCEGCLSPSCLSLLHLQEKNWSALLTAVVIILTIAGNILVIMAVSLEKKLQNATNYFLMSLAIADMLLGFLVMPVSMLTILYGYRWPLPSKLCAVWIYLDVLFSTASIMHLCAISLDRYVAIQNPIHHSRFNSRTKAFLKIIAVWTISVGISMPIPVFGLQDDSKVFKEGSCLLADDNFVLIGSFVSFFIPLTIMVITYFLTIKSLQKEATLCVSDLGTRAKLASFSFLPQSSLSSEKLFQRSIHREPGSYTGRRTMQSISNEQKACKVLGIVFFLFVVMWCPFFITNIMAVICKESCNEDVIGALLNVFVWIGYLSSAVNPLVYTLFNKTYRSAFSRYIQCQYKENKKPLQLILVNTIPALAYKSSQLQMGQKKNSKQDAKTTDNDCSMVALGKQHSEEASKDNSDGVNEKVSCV
Sequence of 5-hydroxytryptamine receptor 2B (Homo sapiens) (P41595 whole entry): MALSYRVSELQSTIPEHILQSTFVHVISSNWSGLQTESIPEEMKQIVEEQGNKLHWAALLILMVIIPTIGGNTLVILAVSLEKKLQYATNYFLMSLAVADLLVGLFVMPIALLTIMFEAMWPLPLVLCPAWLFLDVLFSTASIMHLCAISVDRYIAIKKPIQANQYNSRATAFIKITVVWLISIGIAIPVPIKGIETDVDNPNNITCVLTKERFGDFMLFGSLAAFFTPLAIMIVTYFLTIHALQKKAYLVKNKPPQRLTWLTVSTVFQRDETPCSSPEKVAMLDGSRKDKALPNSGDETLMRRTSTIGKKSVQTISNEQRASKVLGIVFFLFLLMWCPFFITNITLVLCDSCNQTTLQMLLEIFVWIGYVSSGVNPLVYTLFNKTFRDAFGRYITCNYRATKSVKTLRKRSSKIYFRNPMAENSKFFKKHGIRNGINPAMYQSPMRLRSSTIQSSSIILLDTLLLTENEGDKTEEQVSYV
Sequence of Melatonin receptor type 1A (Homo sapiens) (P48039 whole entry): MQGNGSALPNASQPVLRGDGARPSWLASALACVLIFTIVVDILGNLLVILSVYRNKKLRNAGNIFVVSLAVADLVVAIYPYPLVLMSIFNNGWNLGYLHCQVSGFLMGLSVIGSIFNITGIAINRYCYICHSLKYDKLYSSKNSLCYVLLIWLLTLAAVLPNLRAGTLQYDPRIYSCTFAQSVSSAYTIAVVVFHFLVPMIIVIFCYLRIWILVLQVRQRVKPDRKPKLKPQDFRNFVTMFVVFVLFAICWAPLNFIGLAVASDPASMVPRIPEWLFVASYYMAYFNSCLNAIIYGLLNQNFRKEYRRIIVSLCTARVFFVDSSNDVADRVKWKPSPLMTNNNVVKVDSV

In the case of Cc1cnc(-c2ccccc2C(C)C)nc1NCc1ccc(-n2ccnn2)cc1, the t1/2 (Liver) was 15 min, the inhibition [1] was > 50% and the solubility kinetic [2] was 86 µM (≈ 33.1 µg/mL). For the same molecule, the inhibition at 5 µM [3] was > 70%, the inhibition [4] was > 50% and the inhibition [5] was > 50%. For the same molecule, the remaining at 2 h [6] was 99%, the t1/2 (Liver microsome [7]) was 15 min and the inhibition [8] was > 50%. For the same molecule, the logD [9] was 1.97, the Papp [10] was 22.98 ×10⁻⁶ cm/s and the inhibition [11] was > 50%. The t1/2 (Liver microsome [12]) was 26 min, the inhibition (Homo sapiens) was > 50% and the remaining at 48 h [13] was 99%. For the same molecule, the inhibition [14] was > 50%.
